Experimental data as given in ChEMBL document CHEMBL4431310, “Characterization and in vitro activity of a branched peptide boronic acid that interacts with HIV-1 RRE RNA” (Bioorg Med Chem, 2016).
Active and inactive are the calls of the source. The calls are words filed in the database; no cut-off is given here. *1 amine or outer side, *2 acyl side, *3 side chain or, on linkers, in order; H or OH if unused. Where a SMILES comes first, the peptide text is derived from it. Side-chain parts run from the residue outwards. [ ]: non-standard residue; d: D form. The star is where a group is joined. X4 = NCCCC[C@H](NC(=O)[C@@H](N)CCCCNC(=O)c1ccc(B(O)O)cc1)C(=O)N[C@@H](Cc1ccc(B(O)O)cc1)C(=O)*; X1 = N[C@@H](Cc1ccc(B(O)O)cc1)C(=O)N[C@@H](Cc1ccc(O)cc1)C(=O)N[C@@H](Cc1ccc(B(O)O)cc1)C(=O)*; X2 = NCCCC[C@H](NC(=O)[C@@H](N)CCCCN)C(=O)N[C@@H](CCCCNC(=O)c1ccc(B(O)O)cc1)C(=O)*; X3 = NCCCC[C@H](N)C(=O)N[C@@H](CCCCNC(=O)c1ccc(B(O)O)cc1)C(=O)*; Phe(4-B(OH)2) = N[C@@H](Cc1ccc(B(O)O)cc1)C(=O)O; Benzoyl(4-B(OH)2) = O=C(c1ccc(B(O)O)cc1)*; εLys = N[C@@H](CCCCN[*:1])C(=O)[*:2]

Key:
[1] = target: Rev responsive element (RRE) RNA; assay: Binding affinity to HIV-1 RRE 2B RNA measured after 4 hrs by dot blot assay; format: nucleic-acid assay, Human immunodeficiency virus 1
Method in brief: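 RNA at 0.4 nM titrated with peptide 0.001–100 µM for 4 h at rt, filtered through nitrocellulose, washed twice, imaged by phosphorimaging. Kd from four-parameter logistic fit of densitometry; triplicate, SD reported.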

[2] = test system: Human immunodeficiency virus 1; assay: Antiviral activity against HIV-1 NL4-3 infected monkey 5BD.1 cells assessed as reduction in p24 production at 10 uM measured over 24 hrs by p24 ELISA; format: functional
[3] = test system: Human immunodeficiency virus 1; assay: Antiviral activity against HIV-1 NL4-3 infected in human U87 cells expressing CD4.CXCR4 assessed as inhibition of p24 production at 10 uM measured after 4 days by p24 ELISA; format: functional, organism-based
[4] = test system: Human immunodeficiency virus 1; assay: Antiviral activity against HIV-1 NL4-3 infected in human U87 cells expressing CD4.CXCR4 assessed as inhibition of p24 production at 100 uM measured after 4 days by p24 ELISA; format: functional, organism-based
HeLa = assay: Cytotoxicity in human HeLa cells assessed as cell viability at 100 nM to 10 uM measured over 24 hrs by MTT assay; format: cell-based; details: 0.1 µM
[5] = test system: Rev responsive element (RRE) RNA; assay: Binding affinity to HIV-1 RRE 2B RNA assessed as protection against RNase A-mediated RRE 2B cleavage at C21 and U24 preincubated for 4 hrs followed by addition of RNase A measured up to 20 uM after 1 hr by nuclease protection assay; format: nucleic-acid assay; details: Human immunodeficiency virus 1
Method in brief: (§1)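 5'-32P-labeled RRE IIB (10 nM) mixed with unlabeled RRE IIB (200 nM), heated to 95 °C for 3 min and snap-cooled. Incubated with peptide (up to 20 µM) on ice for 4 h in 10 mM Tris pH 7, 100 mM KCl, 10 mM MgCl2. Digested on ice with RNase V1 (0.002 U, 10 min), RNase T1 (1 U, 1 h) or RNase A (20 ng, 1 h). Stopped with inactivation/precipitation buffer, run on 12% urea PAGE, read by autoradiography against an alkaline hydrolysis ladder.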

[6] = test system: Human immunodeficiency virus 1; assay: Antiviral activity against HIV-1 NL4-3 infected in human U87 cells expressing CD4.CXCR4 assessed as inhibition of p24 production measured after 4 days by p24 ELISA; format: functional, organism-based
[7] = target: Rev responsive element (RRE) RNA; assay: Binding affinity to HIV-1 RRE 2B RNA measured after 4 hrs by EMSA; format: nucleic-acid assay, Human immunodeficiency virus 1
[8] = Binding affinity to HIV-1 TAR RNA; design: species or system Human immunodeficiency virus 1
[9] = test system: Rev responsive element (RRE) RNA; assay: Binding affinity to HIV-1 RRE 2B RNA assessed as protection against RNase V1-mediated RRE 2B cleavage at G17 and C18 preincubated for 4 hrs followed by addition of RNase V1 measured after 10 mins by nuclease protection assay; format: nucleic-acid assay; details: Human immunodeficiency virus 1; method in brief: as §1
[10] = test system: Rev responsive element (RRE) RNA; assay: Binding affinity to HIV-1 RRE 2B RNA assessed as protection against RNase A-mediated RRE 2B cleavage at C33 of loop B preincubated for 4 hrs followed by addition of RNase A at 20 uM measured after 1 hr by nuclease protection assay; format: nucleic-acid assay; details: Human immunodeficiency virus 1; method in brief: as §1
[11] = test system: Rev responsive element (RRE) RNA; assay: Binding affinity to HIV-1 RRE 2B RNA assessed as protection against RNase T1-mediated RRE 2B cleavage preincubated for 4 hrs followed by addition of RNase T1 measured up to 20 uM after 1 hr by nuclease protection assay; format: nucleic-acid assay; details: Human immunodeficiency virus 1; method in brief: as §1
[12] = target: Rev responsive element (RRE) RNA; assay: Binding affinity to HIV-1 RRE 2B RNA in presence of 1000-fold excess tRNA; format: nucleic-acid assay, Human immunodeficiency virus 1
[13] = test system: Rev responsive element (RRE) RNA; assay: Binding affinity to HIV-1 RRE 2B RNA assessed as protection against RNase T1-mediated RRE 2B cleavage at G10 and G11 preincubated for 4 hrs followed by addition of RNase T1 at 20 uM measured after 1 hr by nuclease protection assay; format: nucleic-acid assay; details: Human immunodeficiency virus 1; method in brief: as §1
[14] = test system: Rev responsive element (RRE) RNA; assay: Binding affinity to HIV-1 RRE 2B RNA assessed as protection against RNase A-mediated RRE 2B cleavage at U9 and G34 preincubated for 4 hrs followed by addition of RNase A at 20 uM measured after 1 hr by nuclease protection assay; format: nucleic-acid assay; details: Human immunodeficiency virus 1; method in brief: as §1
[15] = Toxicity against human U87 cells expressing CD4.CXCR4 assessed as cell viability at 10 uM measured after 24 hrs by MTT assay; format: cell-based, U-87MG ATCC; details: read-out: Activity
[16] = test system: Rev responsive element (RRE) RNA; assay: Selectivity ratio of Kd for HIV-1 RRE 2B RNA to Kd for HIV-1 RRE 2B RNA in presence of 1000-fold excess tRNA; format: nucleic-acid assay; details: Human immunodeficiency virus 1

Row | SMILES | Kd [1] [µM] | inhibition [2] | inhibition [3] | other results
1 | N[C@@H](Cc1ccc(B(O)O)cc1)C(=O)N[C@@H](Cc1ccc(O)cc1)C(=O)N[C@@H](Cc1ccc(B(O)O)cc1)C(=O)NCCCC[C@H](NC(=O)[C@H](Cc1ccc(B(O)O)cc1)NC(=O)[C@H](Cc1ccc(O)cc1)NC(=O)[C@@H](N)Cc1ccc(B(O)O)cc1)C(=O)O | > 100 | – | – | –
2 | CCc1c(C)nc2sc(C(N)=O)c(N)c2c1C | – | Active | – | –
3 | Cc1cn([C@H]2C[C@H](N=[N+]=[N-])[C@@H](CO)O2)c(=O)[nH]c1=O | – | – | Active | inhibition [4]: Active
4 | Nc1ccn([C@@H]2CS[C@H](CO)O2)c(=O)n1 | – | – | Active | inhibition [4]: Active
5 | NCCCC[C@H](NC(=O)[C@H](CCCCN)NC(=O)[C@H](CCCCNC(=O)c1ccc(B(O)O)cc1)NC(=O)[C@H](CCCCNC(=O)[C@H](Cc1ccc(B(O)O)cc1)NC(=O)[C@H](CCCCN)NC(=O)[C@@H](N)CCCCNC(=O)c1ccc(B(O)O)cc1)NC(=O)[C@H](Cc1ccc(B(O)O)cc1)NC(=O)[C@H](CCCCN)NC(=O)[C@@H](N)CCCCNC(=O)c1ccc(B(O)O)cc1)C(=O)N[C@@H](Cc1ccc(O)cc1)C(=O)O (H-K(Benzoyl(4-B(OH)2))K[Phe(4-B(OH)2)]K(X4)K(Benzoyl(4-B(OH)2))KKY-OH) | 3.3 | Active | inactive | –
6 | NCCCC[C@H](NC(=O)[C@H](Cc1ccc(O)cc1)NC(=O)[C@@H](N)CCCCNC(=O)c1ccc(B(O)O)cc1)C(=O)NCCCC[C@H](NC(=O)[C@H](CCCCN)NC(=O)[C@H](Cc1ccc(O)cc1)NC(=O)[C@@H](N)CCCCNC(=O)c1ccc(B(O)O)cc1)C(=O)N[C@@H](Cc1cnc[nH]1)C(=O)N[C@@H](CCCCN)C(=O)N[C@@H](CCCCN)C(=O)N[C@@H](Cc1ccc(O)cc1)C(=O)O (H-K(Benzoyl(4-B(OH)2))YKK([Lys-Tyr-εLys-Benzoyl(4-B(OH)2)])HKKY-OH) | 86.5 | Active | inactive | –
7 | NCCCC[C@H](NC(=O)[C@H](CCCCN)NC(=O)[C@H](CCCCNC(=O)[C@H](Cc1ccccc1)NC(=O)[C@H](CCCCNC(=O)c1ccc(B(O)O)cc1)NC(=O)[C@@H](N)CCCCN)NC(=O)[C@H](Cc1ccccc1)NC(=O)[C@H](CCCCNC(=O)c1ccc(B(O)O)cc1)NC(=O)[C@@H](N)CCCCN)C(=O)N[C@@H](Cc1c[nH]c2ccccc12)C(=O)N[C@@H](Cc1ccc(O)cc1)C(=O)O (H-KK(Benzoyl(4-B(OH)2))FK([Phe-X3])KKWY-OH) | 27.2 | Active | inactive | –
8 | CC(C)C[C@H](NC(=O)[C@H](CCCCN)NC(=O)[C@H](CCCCNC(=O)[C@H](CCCCN)NC(=O)[C@H](CCCCNC(=O)c1ccc(B(O)O)cc1)NC(=O)[C@@H](N)CCCCN)NC(=O)[C@H](CCCCN)NC(=O)[C@H](CCCCNC(=O)c1ccc(B(O)O)cc1)NC(=O)[C@@H](N)CCCCN)C(=O)N[C@@H](CCCCN)C(=O)N[C@@H](Cc1ccc(O)cc1)C(=O)O (H-KK(Benzoyl(4-B(OH)2))KK([Lys-X3])KLKY-OH) | 58.4 | Active | inactive | –
9 | C[C@@H](O)[C@H](NC(=O)[C@H](Cc1ccc(B(O)O)cc1)NC(=O)[C@H](CCCCNC(=O)[C@H](CCCCNC(=O)c1ccc(B(O)O)cc1)NC(=O)[C@H](CCCCN)NC(=O)[C@@H](N)CCCCN)NC(=O)[C@H](CCCCNC(=O)c1ccc(B(O)O)cc1)NC(=O)[C@H](CCCCN)NC(=O)[C@@H](N)CCCCN)C(=O)N[C@@H](CO)C(=O)N[C@@H](Cc1ccc(O)cc1)C(=O)O (H-KKK(Benzoyl(4-B(OH)2))K(X2)[Phe(4-B(OH)2)]TSY-OH) | 26.8 | Active | inactive | –
10 | NCCCC[C@H](NC(=O)[C@H](CCCCN)NC(=O)[C@@H](N)Cc1c[nH]c2ccccc12)C(=O)NCCCC[C@H](NC(=O)[C@H](CCCCN)NC(=O)[C@H](CCCCN)NC(=O)[C@@H](N)Cc1c[nH]c2ccccc12)C(=O)N[C@@H](CCCCNC(=O)c1ccc(B(O)O)cc1)C(=O)N[C@@H](Cc1ccc(O)cc1)C(=O)N[C@@H](Cc1c[nH]c2ccccc12)C(=O)N[C@@H](Cc1ccc(O)cc1)C(=O)O (H-WKKK([Lys-Lys-Trp])K(Benzoyl(4-B(OH)2))YWY-OH) | 1.4 | Active | inactive | –
11 | C[C@@H](O)[C@H](NC(=O)[C@@H]1CCCN1C(=O)[C@H](CCCCNC(=O)[C@H](CCCCN)NC(=O)[C@H](Cc1ccc(O)cc1)NC(=O)[C@@H](N)Cc1c[nH]c2ccccc12)NC(=O)[C@H](CCCCN)NC(=O)[C@H](Cc1ccc(O)cc1)NC(=O)[C@@H](N)Cc1c[nH]c2ccccc12)C(=O)N[C@@H](Cc1c[nH]c2ccccc12)C(=O)N[C@@H](Cc1ccc(O)cc1)C(=O)O (H-WYKK([Lys-Tyr-Trp])PTWY-OH) | 28.5 | Active | inactive | –
12 | NCCCC[C@H](NC(=O)[C@H](CC(N)=O)NC(=O)[C@H](CCCCNC(=O)[C@H](Cc1ccc(B(O)O)cc1)NC(=O)[C@H](Cc1ccc(O)cc1)NC(=O)[C@@H](N)Cc1ccc(B(O)O)cc1)NC(=O)[C@H](Cc1ccc(B(O)O)cc1)NC(=O)[C@H](Cc1ccc(O)cc1)NC(=O)[C@@H](N)Cc1ccc(B(O)O)cc1)C(=O)N[C@@H](CO)C(=O)N[C@@H](Cc1ccc(O)cc1)C(=O)O (H-[Phe(4-B(OH)2)]Y[Phe(4-B(OH)2)]K(X1)NKSY-OH) | 8.7 | – | Active | Activity (HeLa): Non-Toxic; Activity [5]: Active; inhibition [6]: Dose-dependent effect; IC50 ([6]; Human immunodeficiency virus 1, NL4-3, U-87 MG, 96 h): 5 µM; inhibition at 10 µM ([2]; Human immunodeficiency virus 1, NL4-3, in Primates): 70%; Kd [7]: 4.6 µM; Kd [8]: 5.2 µM; Activity [9]: Dose-dependent effect; inhibition [4]: Active; Activity [10]: inactive; Activity [11]: inactive; Kd [12]: 26.4 µM; Activity [13]: inactive; Activity [14]: inactive; viability at 24 h, 10 µM [15]: > 80%; Selectivity ratio [16]: 3
13 | NCCCC[C@H](NC(=O)[C@H](CC(N)=O)NC(=O)[C@H](CCCCN)NC(=O)[C@H](Cc1ccc(B(O)O)cc1)NC(=O)[C@H](Cc1ccc(O)cc1)NC(=O)[C@@H](N)Cc1ccc(B(O)O)cc1)C(=O)N[C@@H](CO)C(=O)N[C@@H](Cc1ccc(O)cc1)C(=O)O (H-[Phe(4-B(OH)2)]Y[Phe(4-B(OH)2)]KNKSY-OH) | 17.7 | – | – | –
14 | NCCCC[C@H](NC(=O)[C@H](CC(N)=O)NC(=O)[C@H](Cc1ccc(B(O)O)cc1)NC(=O)[C@H](Cc1ccc(O)cc1)NC(=O)[C@H](Cc1ccc(B(O)O)cc1)NC(=O)[C@H](Cc1ccc(B(O)O)cc1)NC(=O)[C@H](Cc1ccc(O)cc1)NC(=O)[C@@H](N)Cc1ccc(B(O)O)cc1)C(=O)N[C@@H](CO)C(=O)N[C@@H](Cc1ccc(O)cc1)C(=O)O (H-[Phe(4-B(OH)2)]Y[Phe(4-B(OH)2)][Phe(4-B(OH)2)]Y[Phe(4-B(OH)2)]NKSY-OH) | 27.2 | – | – | –
